From ChEMBL document CHEMBL1139372, “Docking studies on a new human immunodeficiency virus integrase-Mg-DNA complex: phenyl ring exploration and synthesis of 1H-benzylindole derivatives through fluorine substitutions” (J Med Chem, 2009) come the findings set out here.

Data set [1] is described as follows: Selectivity index, ratio of CC50 for human MT4 cells to EC50 for HIV1 3B. In kind it is toxicity, cell-based. Particulars: read-out: Ratio CC50/EC50. Summed up:
(§1)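 Human lymphocyte MT-4 cultures infected with HIV-1; HIV-induced cytopathic effect read by MTT assay; EC50 is the concentration reducing cytopathic effect by 50%; average ± SD; SI is CC50/EC50.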

Data set [2] relates to Human immunodeficiency virus 1. The experiment in a line: Antiviral activity against HIV1 3B infected in human MT4 cells assessed as inhibition of virus-induced cytopathic effect by MTT assay. In kind it is functional, organism-based. Particulars: Human immunodeficiency virus 1, 3B. Summed up:
as §1

Data set [3] has as its target T1, Human immunodeficiency virus type 1 integrase (Human immunodeficiency virus 1, UniProt Q7ZJM1). The data set can be described thus: Inhibition of HIV1 integrase activity by ELISA. In outline:
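In vitro overall integrase reaction measured by enzyme-linked immunosorbent assay; IC50 is the concentration giving 50% inhibition of overall integrase activity; average ± SD.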

The target in data set [4] is T1, Human immunodeficiency virus type 1 integrase. The data set can be described thus: Inhibition of HIV1 integrase strand transfer activity by ELISA. Summed up: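 Strand transfer step of integration measured in vitro by enzyme-linked immunosorbent assay; IC50 is the concentration giving 50% inhibition of strand transfer; average ± SD.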
The nature of data set [5]: Cytotoxicity against human MT4 cells by MTT assay. The format is cell-based. In outline:
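Uninfected MT-4 cells; viability read by MTT assay; CC50 is the concentration reducing viability by 50%; average ± SD; SI is CC50/EC50.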

T1 sequence (Q7ZJM1 whole entry): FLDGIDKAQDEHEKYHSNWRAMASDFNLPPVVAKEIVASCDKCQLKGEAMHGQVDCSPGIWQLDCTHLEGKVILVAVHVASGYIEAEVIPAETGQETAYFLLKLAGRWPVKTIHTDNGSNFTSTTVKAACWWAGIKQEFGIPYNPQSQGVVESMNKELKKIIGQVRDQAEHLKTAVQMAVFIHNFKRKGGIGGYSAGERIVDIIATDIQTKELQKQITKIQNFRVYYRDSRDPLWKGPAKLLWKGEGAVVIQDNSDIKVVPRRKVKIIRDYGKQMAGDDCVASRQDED

As for `COc1cccc2c1c(C(=O)/C=C(\O)C(=O)O)cn2Cc1ccc(F)cc1`, the selectivity ratio in data set [1] is 70. For the same compound, in data set [2], the half-maximal effective concentration (EC50) came out at 590 nM.
With `COc1cccc2c1c(C(=O)/C=C(\O)C(=O)O)cn2Cc1c(F)cccc1F`, the IC50 is 130 nM in data set [3] and 80 nM in data set [4]. The selectivity ratio in data set [1] was 108. The EC50 in data set [2] is 410 nM. In data set [5], this compound returned a cytotoxic concentration (CC50) of 44300 nM.
For `COc1cccc2c1c(C(=O)/C=C(\O)C(=O)O)cn2Cc1cccc(F)c1F`, in that order: 10 nM, 120 nM, more than 68.7, 260 nM and 17500 nM.
As to `COc1cccc2c1c(C(=O)/C=C(\O)C(=O)O)cn2Cc1ccc(F)c(F)c1`, the values for the IC50 in data set [3] and in data set [4] were 420 nM and 600 nM, respectively. In data set [1], the selectivity ratio amounted to 25. Moreover, in data set [2], the EC50 is 2800 nM. This compound gave a half-maximal cytotoxic concentration (CC50) in data set [5] of 71000 nM.
On to `CCOC(=O)/C(O)=C/C(=O)c1cn(Cc2cccc(F)c2)c2cccc(OC)c12`, for which the IC50 in data set [3] turned out to be 300 nM; in data set [4] it was 2260 nM. Further, the selectivity ratio in data set [1] is 28.5. In addition, in data set [2], the concentration for a half-maximal effect (EC50) came to 2210 nM. In data set [5], this compound gave a half-maximal cytotoxic concentration (CC50) of 63200 nM.
Regarding `CCOC(=O)/C(O)=C/C(=O)c1cn(Cc2ccc(F)c(F)c2)c2cccc(OC)c12`, the values for the IC50 in data set [3] and in data set [4] were 26500 nM and 1560 nM, respectively. Moreover, the selectivity ratio in data set [1] is more than 2. Also, in data set [2], the EC50 came to 80100 nM. Further, the midpoint of cytotoxicity in data set [5], the CC50, lay at 125000 nM.
Consider `CCOC(=O)/C(O)=C/C(=O)c1cn(Cc2cc(F)cc(F)c2)c2cccc(OC)c12`, for which the half-maximal inhibitory concentration (IC50) in data set [3] was 1520 nM; in data set [4], 2740 nM. In addition, the selectivity ratio in data set [1] is more than 5.8. Further, the EC50 in data set [2] is 5940 nM. For the same compound, the 50% cytotoxic concentration (CC50) in data set [5] is 34700 nM.
For `CCOC(=O)/C(O)=C/C(=O)c1cn(Cc2ccc(F)c(F)c2F)c2cccc(OC)c12`, in that order: 3010 nM, 1150 nM, more than 13, 3150 nM and 42700 nM.
For `CCOC(=O)/C(O)=C/C(=O)c1cn(Cc2cc(F)ccc2F)c2cccc(OC)c12`, in that order: 1410 nM, 400 nM, 13.1, 3150 nM and 41200 nM.
For `CCOC(=O)/C(O)=C/C(=O)c1cn(Cc2c(F)cccc2F)c2cccc(OC)c12`, the half-inhibitory concentration (IC50) in data set [3] is 360 nM; in data set [4] it was 70 nM. The selectivity ratio in data set [1] was more than 31.1. Moreover, the concentration giving a half-maximal response (EC50) in data set [2] was 2040 nM. This compound returned a CC50 in data set [5] of 63400 nM.
The like results for `CCOC(=O)/C(O)=C/C(=O)c1cn(Cc2ccccc2F)c2cccc(OC)c12` were, in that order, 380 nM, 720 nM, 45.3, 1400 nM and 63300 nM.
On to `CCOC(=O)/C(O)=C/C(=O)c1cn(Cc2ccc(F)cc2F)c2cccc(OC)c12`, for which the IC50 amounted to 110 nM in data set [3] and 670 nM in data set [4]. Besides, in data set [1], the selectivity ratio was 33.7. Also, in data set [2], the EC50 was 1950 nM. For the same compound, in data set [5], it took 65500 nM to reach half-maximal cytotoxicity (CC50).
The like results for `CCOC(=O)/C(O)=C/C(=O)c1cn(Cc2cc(F)c(F)c(F)c2)c2cccc(OC)c12` were, in that order, 2000 nM, 1410 nM, 8.4, 3960 nM and 33400 nM.
Consider `COc1cccc2c1c(C(=O)/C=C(\O)C(=O)O)cn2Cc1ccccc1F`, for which the half-inhibitory concentration (IC50) was 70 nM in data set [3] and 40 nM in data set [4]. The selectivity ratio in data set [1] was found to be 228. Besides, the EC50 in data set [2] turned out to be 310 nM. Moreover, in data set [5], the CC50 worked out at 70500 nM.
For `COc1cccc2c1c(C(=O)/C=C(\O)C(=O)O)cn2Cc1cc(F)c(F)c(F)c1`, in that order: 60 nM, 100 nM, 10.5, 2210 nM and 23300 nM.
Regarding `CCOC(=O)/C(O)=C/C(=O)c1cn(Cc2c(F)ccc(F)c2F)c2cccc(OC)c12`, the concentration for half-maximal inhibition (IC50) in data set [3] was 170 nM; in data set [4] it was 820 nM. The selectivity ratio in data set [1] is 8.4. Also, the 50% effective concentration (EC50) in data set [2] was 4840 nM. Further, the half-maximal cytotoxic concentration (CC50) in data set [5] stood at 40500 nM.
The like results for `COc1cccc2c1c(C(=O)/C=C(\O)C(=O)O)cn2Cc1cc(F)ccc1F` were, in that order, 50 nM, 20 nM, 113, 410 nM and 46200 nM.
With `CCOC(=O)/C(O)=C/C(=O)c1cn(Cc2cccc(F)c2F)c2cccc(OC)c12`, the values for the half-maximal inhibitory concentration (IC50) in data set [3] and in data set [4] were 5 nM and 12 nM, respectively. Further, the selectivity ratio in data set [1] came to 11.1. In addition, the EC50 in data set [2] was 1900 nM. In data set [5], the midpoint of cytotoxicity, the CC50, lay at 21100 nM.
The like results for `COc1cccc2c1c(C(=O)/C=C(\O)C(=O)O)cn2Cc1ccc(F)c(F)c1F` were, in that order, 140 nM, 280 nM, 19.9, 1150 nM and 22800 nM.
The like results for `COc1cccc2c1c(C(=O)/C=C(\O)C(=O)O)cn2Cc1ccc(F)cc1F` were, in that order, 10 nM, 20 nM, 50.7, 410 nM and 20800 nM.
For `COc1cccc2c1c(C(=O)/C=C(\O)C(=O)O)cn2Cc1cc(F)cc(F)c1`, the IC50 in data set [3] is 440 nM; in data set [4] it was 240 nM. In addition, the selectivity ratio in data set [1] worked out at 10.6. Also, in data set [2], the EC50 worked out at 2780 nM. For the same compound, in data set [5], the cytotoxic concentration (CC50) was 29500 nM.
On to `COc1cccc2c1c(C(=O)/C=C(\O)C(=O)O)cn2Cc1cccc(F)c1`, for which the IC50 in data set [3] and in data set [4] was 30 nM throughout. Moreover, the selectivity ratio in data set [1] was determined as 175. The concentration for a half-maximal effect (EC50) in data set [2] was 380 nM. For the same compound, the 50% cytotoxic concentration (CC50) in data set [5] worked out at 65800 nM.
For `COc1cccc2c1c(C(=O)/C=C(\O)C(=O)O)cn2Cc1c(F)ccc(F)c1F`, the IC50 came to 130 nM in data set [3] and 160 nM in data set [4]. Besides, the selectivity ratio in data set [1] stood at 75.5. Also, the EC50 in data set [2] worked out at 650 nM. In data set [5], this compound yielded a 50% cytotoxic concentration (CC50) of 49400 nM.
